Experimental data as given in ChEMBL document CHEMBL2169822, “Discovery and optimization of 1,3,4-trisubstituted-pyrazolone derivatives as novel, potent, and nonsteroidal farnesoid X receptor (FXR) selective antagonists” (J Med Chem, 2012).
The source made the active and inactive calls. No cut-off for these calls is given here.

How the values were obtained:
Mus musculus [1] = experiment: Reduction of hepatic cholesterol level in cholesterol-fed C57BL/6 mouse at 100 mg/kg, po after 10 days; assay type: functional; parameters: scale not given: the % may be the effect or the level left
In short: (§1)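 Male C57BL/6 mice, 8–12 weeks old, were randomized into five groups of nine. Control mice had ground chow; the other groups had chow with 2% cholesterol. Compound (50 or 100 mg/kg) or reference (100 mg/kg) was suspended in 0.5% CMC-Na and given by oral gavage; control and vehicle mice got 0.5% CMC-Na. Serum and hepatic triglyceride and total cholesterol were measured.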

[2] = target: T1, Bile acid receptor (Homo sapiens) (UniProt Q96RI1); experiment: Antagonist activity at human FXR in human HepG2 cells assessed as reduction in cholesterol level after 24 hrs; assay type: functional, cell-based
T1 sequence (whole entry): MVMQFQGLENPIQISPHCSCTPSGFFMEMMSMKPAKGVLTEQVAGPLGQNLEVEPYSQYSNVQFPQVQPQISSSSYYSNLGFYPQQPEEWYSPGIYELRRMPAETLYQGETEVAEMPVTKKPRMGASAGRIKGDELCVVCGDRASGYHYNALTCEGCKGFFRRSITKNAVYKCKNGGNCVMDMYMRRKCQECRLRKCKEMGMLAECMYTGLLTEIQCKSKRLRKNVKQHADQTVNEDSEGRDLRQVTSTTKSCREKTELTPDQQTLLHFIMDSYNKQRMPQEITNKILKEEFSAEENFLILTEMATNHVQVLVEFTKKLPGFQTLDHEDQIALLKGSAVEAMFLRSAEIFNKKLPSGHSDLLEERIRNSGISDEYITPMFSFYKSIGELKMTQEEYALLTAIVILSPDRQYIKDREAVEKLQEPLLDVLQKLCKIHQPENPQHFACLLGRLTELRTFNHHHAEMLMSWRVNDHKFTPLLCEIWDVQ
In short: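 HepG2 cells were serum-starved overnight in FBS-free DMEM, then given DMSO or compound for 24 h in serum-free DMEM. Cells were lysed in RIPA buffer, sonicated on ice and centrifuged at 12000 rpm, 4 °C. Triglyceride and total cholesterol in the cleared lysate were measured by kits, with total protein by BCA. At least three experiments.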

HEK-293T [3] = experiment: Agonist activity at FXRalpha/RXRalpha expressed in HEK293T cells co-expressing GAL4 DBD after 18 hrs by luciferase based transactivation assay; assay type: functional, cell-based; settings: Homo sapiens
In short: (§2)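 FXR transactivation in HEK293T cells transiently transfected with pcDNA3.1-FXRα, pcDNA3.1-RXRα, pGL3-FXRE-Luc and pRL-SV40 Renilla vector. Medium was replaced 6 h after transfection with medium holding compound at varied concentrations, with or without 20 μM CDCA, for 18 h. Read-out was dual-luciferase. Three independent experiments.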

[4] = Oral bioavailability in Sprague-Dawley rat at 50 mg/kg by LC-MS/MS analysis; assay type: ADME, organism-based; settings: in vivo
[5] = target: T2, Peroxisome proliferator-activated receptor gamma (Homo sapiens) (UniProt P37231); experiment: Agonist activity at recombinant PPARgamma LBD expressed in HEK293T cells co-expressing GAL4 DBD at 20 uM by transactivation assay; assay type: functional, cell-based; settings: HEK-293T
T2 sequence (whole entry): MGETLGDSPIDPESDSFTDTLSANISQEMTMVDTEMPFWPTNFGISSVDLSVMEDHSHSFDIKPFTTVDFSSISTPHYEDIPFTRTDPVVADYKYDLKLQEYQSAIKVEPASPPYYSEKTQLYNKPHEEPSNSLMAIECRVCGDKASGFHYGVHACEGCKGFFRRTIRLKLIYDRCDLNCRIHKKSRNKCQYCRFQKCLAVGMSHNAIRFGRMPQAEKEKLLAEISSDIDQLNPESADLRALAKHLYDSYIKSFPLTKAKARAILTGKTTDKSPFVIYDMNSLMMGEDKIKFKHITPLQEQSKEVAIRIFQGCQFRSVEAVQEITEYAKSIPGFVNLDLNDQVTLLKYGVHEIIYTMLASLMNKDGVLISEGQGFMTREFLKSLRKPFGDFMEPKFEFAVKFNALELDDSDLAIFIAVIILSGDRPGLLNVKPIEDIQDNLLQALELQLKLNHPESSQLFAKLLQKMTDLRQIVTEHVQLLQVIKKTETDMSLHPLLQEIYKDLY
In short: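 One-hybrid assay in HEK293T cells cotransfected with a Gal4 DBD–NR-LBD fusion (RXRα, LXRα, GR, PR, PPARδ or PPARγ) plus UAS-TK-Luc reporter. Compound was 20 μM, given alone or with agonist: 9cRA 0.1 μM (RXRα), TO901317 0.5 μM (LXRα), dexamethasone 50 nM (GR), progesterone 100 nM (PR), GW1516 10 μM (PPARδ), rosiglitazone 10 μM (PPARγ). Luciferase read-out; three independent experiments.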

HEK-293T [6] = experiment: (§3) Antagonist activity at FXRalpha/RXRalpha expressed in HEK293T cells co-expressing GAL4 DBD assessed as inhibition of CDCA-induced transactivation after 18 hrs by luciferase reporter gene assay; assay type: functional, cell-based; settings: Homo sapiens; in short: as §2
[7] = as §3; assay type: functional, cell-based; settings: Homo sapiens, HEK-293T; in short: as §2
Mus musculus [8] = experiment: Reduction of total serum cholesterol level in cholesterol-fed C57BL/6 mouse at 50 to 100 mg/kg, po after 10 days; assay type: functional; parameters: scale not given: the % may be the effect or the level left; settings: dose mg/kg 50-100; in short: as §1
[9] = target: T1, Bile acid receptor (Homo sapiens); experiment: Antagonist activity at human FXR in human HepG2 cells assessed as inhibition of CDCA induced SREBP1c gene expression at 5 to 40 uM after 24 hrs by RT-PCR analysis; assay type: functional, cell-based
In short: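 HepG2 cells in 6-well plates were treated with varied concentrations of compound, with or without 100 μM CDCA, for 24 h. Total RNA was taken with TRIzol and cDNA made by reverse transcription. Cyp7A1, SHP, BSEP and SREBP1c mRNA were measured by quantitative RT-PCR and normalized to β-actin. Three independent experiments.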

- inhibition [2]: Dose-dependent effect
- bioavailability [4]: < 5%
- Activity [5]: < 15.2%
- IC50 [7]: 25.6 µM
- inhibition [9]: Active
Compound: COc1cc(/C=C2\C(=O)N(c3cccc([N+](=O)[O-])c3)N=C2c2ccccc2)ccc1O
- Activity (Mus musculus [1]): 47.5%
- Activity (HEK-293T [3]): inactive
- inhibition (HEK-293T [6]): Dose-dependent effect
- Activity (Mus musculus [8]): 17.2%
